Experimental data reported in ChEMBL document CHEMBL1139778, “Synthesis and biological evaluation of cinnamyl compounds as potent antitumor agents” (Bioorg Med Chem Lett, 2007).
Blank lines part the entries; values can stand above or below the compound they belong to. Calls of active or inactive are those of the source. The rule behind the calls is not given here.

Assays:
[1] = Growth inhibition of human […] cells after 24 hrs by ELISA; assay type: functional
[2] = test system: NCI-H23; assay: Growth inhibition of human NCI-H23 cells after 24 hrs by ELISA; assay type: functional; conditions: NCI-H23, 24 h
[3] = test system: A549; assay: Growth inhibition of human A549 cells after 24 hrs by ELISA; assay type: functional; conditions: A549, 24 h
[4] = test system: HCT-116; assay: Growth inhibition of human HCT116 cells after 24 hrs by ELISA; assay type: functional; conditions: HCT-116, 24 h
[5] = test system: SK-OV-3; assay: Growth inhibition of human SKOV3 cells after 24 hrs by ELISA; assay type: functional; conditions: SK-OV-3, 24 h
[6] = test system: SW-620; assay: Cell cycle arrest in human SW620 cells assessed as accumulation at G2/M phase at 30 uM after 24 hrs by flow cytometry; assay type: functional
In short: (§1)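 After treatment, cells harvested at 24 h, trypsinized, washed with PBS, fixed overnight in ice-cold 70% EtOH, then treated with RNase A 100 µg/mL at 37 °C for 30 min. Stained with propidium iodide (final 50 µg/mL). DNA content of 20,000 fixed cells read by flow cytometry (FACScalibur); phase distribution from cell cycle modelling.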

[7] = test system: HCT-116; assay: Cell cycle arrest in human HCT116 cells assessed as accumulation at S phase at 30 uM after 24 hrs by flow cytometry; assay type: functional; in short: as §1
[8] = test system: HCT-116; assay: Cell cycle arrest in human HCT116 cells assessed as accumulation at G2/M phase at 30 uM after 24 hrs by flow cytometry; assay type: functional; in short: as §1
[9] = test system: SW-620; assay: Cell cycle arrest in human SW620 cells assessed as accumulation at S phase at 30 uM after 24 hrs by flow cytometry; assay type: functional; in short: as §1
[10] = test system: SW-620; assay: Antitumor activity against human SW620 cells in nude mouse assessed as tumor volume on day 7 at 50 mg/kg, […]; assay type: functional; conditions: route intraperitoneal
[11] = test system: HCT-116; assay: Induction of caspase 3 cleavage in human HCT116 cells at 20 uM after 24 hrs; assay type: functional, cell-based
In short: (§2)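 HCT116 cells treated for 24 h, lysed in RIPA buffer; 40 µg lysate resolved by 15% SDS–PAGE, blotted to PVDF, blocked in 5% milk/TBS-T. Primary antibodies 2 h at room temperature, HRP goat anti-rabbit secondary, chemiluminescent detection on X-ray film for PARP and caspase-3 cleavage.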

[12] = test system: SW620 (human colon adenocarcinoma); assay: Induction of apoptosis in human SW620 cells at 30 uM after 24 hrs
[13] = test system: SW-620; assay: Cell cycle arrest in human SW620 cells assessed as accumulation at subG1 phase at 30 uM after 24 hrs by flow cytometry; assay type: functional; in short: as §1
[14] = test system: HCT-116; assay: Cell cycle arrest in human HCT116 cells assessed as accumulation at G0/G1 phase at 20 uM after 24 hrs by flow cytometry; assay type: functional; in short: as §1
[15] = test system: HCT-116; assay: Cell cycle arrest in human HCT116 cells assessed as accumulation at S phase at 20 uM after 24 hrs by flow cytometry; assay type: functional; in short: as §1
[16] = test system: SW-620; assay: Cell cycle arrest in human SW620 cells assessed as accumulation at subG1 phase at 40 uM after 24 hrs by flow cytometry; assay type: functional; in short: as §1
[17] = test system: HCT-116; assay: Cell cycle arrest in human HCT116 cells assessed as accumulation at subG1 phase at 20 uM after 24 hrs by flow cytometry; assay type: functional; in short: as §1
[18] = test system: SW-620; assay: Cell cycle arrest in human SW620 cells assessed as accumulation at G0/G1 phase at 20 uM after 24 hrs by flow cytometry; assay type: functional; in short: as §1
[19] = test system: HCT-116; assay: Cell cycle arrest in human HCT116 cells assessed as accumulation at G0/G1 phase at 30 uM after 24 hrs by flow cytometry; assay type: functional; in short: as §1
[20] = test system: HCT-116; assay: Cell cycle arrest in human HCT116 cells assessed as accumulation at subG1 phase at 40 uM after 24 hrs by flow cytometry; assay type: functional; in short: as §1
[21] = test system: SW-620; assay: Antitumor activity against human SW620 cells in nude mouse assessed as tumor volume on day 5 at 50 mg/kg, […]; assay type: functional; conditions: route intraperitoneal
[22] = test system: HCT-116; assay: Induction of PARP cleavage in human HCT116 cells at 20 uM after 24 hrs; assay type: functional, cell-based; in short: as §2
[23] = test system: SW-620; assay: Cell cycle arrest in human SW620 cells assessed as accumulation at S phase at 40 uM after 24 hrs by flow cytometry; assay type: functional; in short: as §1
[24] = test system: SW-620; assay: Cell cycle arrest in human SW620 cells assessed as accumulation at G2/M phase at 40 uM after 24 hrs by flow cytometry; assay type: functional; in short: as §1
[25] = test system: HCT-116; assay: Cell cycle arrest in human HCT116 cells assessed as accumulation at subG1 phase at 30 uM after 24 hrs by flow cytometry; assay type: functional; in short: as §1
[26] = test system: SW-620; assay: Cell cycle arrest in human SW620 cells assessed as accumulation at G2/M phase at 20 uM after 24 hrs by flow cytometry; assay type: functional; in short: as §1
[27] = test system: SW-620; assay: Cell cycle arrest in human SW620 cells assessed as accumulation at G0/G1 phase at 30 uM after 24 hrs by flow cytometry; assay type: functional; in short: as §1
[28] = test system: SW-620; assay: Antitumor activity against human SW620 cells in nude mouse assessed as tumor volume on day 9 at 50 mg/kg, […]; assay type: functional; conditions: route intraperitoneal
[29] = test system: SW-620; assay: Antitumor activity against human SW620 cells in nude mouse assessed as tumor volume on day 12 at 50 mg/kg, […]; assay type: functional; conditions: route intraperitoneal
[30] = test system: SW-620; assay: Antitumor activity against human SW620 cells in nude mouse assessed as tumor volume on day 14 at 50 mg/kg, ip for 20 days; assay type: organism-based; design: dose 50 mg/kg, route intraperitoneal; conditions: in vivo
In short: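 SW620 human colon adenocarcinoma cells (3 × 10⁷ cells/mL) implanted subcutaneously in right flank of nude mice on day 0. Compound in 0.5% Tween 80 given ip at 50 mg/kg per day; vehicle control and doxifluridine 50 mg/kg reference; 8 mice per group. Tumor volume estimated as length × width × height/2; mice sacrificed on day 14.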

[31] = test system: HCT-116; assay: Cell cycle arrest in human HCT116 cells assessed as accumulation at G0/G1 phase at 40 uM after 24 hrs by flow cytometry; assay type: functional; in short: as §1
[32] = test system: HCT-116; assay: Cell cycle arrest in human HCT116 cells assessed as accumulation at G2/M phase at 20 uM after 24 hrs by flow cytometry; assay type: functional; in short: as §1
[33] = test system: SW-620; assay: Cell cycle arrest in human SW620 cells assessed as accumulation at subG1 phase at 20 uM after 24 hrs by flow cytometry; assay type: functional; in short: as §1
[34] = test system: HCT-116; assay: Cell cycle arrest in human HCT116 cells assessed as accumulation at S phase at 40 uM after 24 hrs by flow cytometry; assay type: functional; in short: as §1
[35] = test system: HCT-116; assay: Cell cycle arrest in human HCT116 cells assessed as accumulation at G2/M phase at 40 uM after 24 hrs by flow cytometry; assay type: functional; in short: as §1
[36] = test system: SW-620; assay: Cell cycle arrest in human SW620 cells assessed as accumulation at S phase at 20 uM after 24 hrs by flow cytometry; assay type: functional; in short: as §1
[37] = test system: SW-620; assay: Cell cycle arrest in human SW620 cells assessed as accumulation at G0/G1 phase at 40 uM after 24 hrs by flow cytometry; assay type: functional; in short: as §1

Compound: COc1ccccc1/C=C/C(=O)NO
GI50 [1]: 16.8 µM
GI50 [2]: 26.9 µM
GI50 [3]: 53.5 µM
GI50 [4]: 15.3 µM
GI50 [5]: 48.8 µM

Compound: CO/N=C/C=C/c1ccccc1OC(=O)c1ccccc1
GI50 [1]: > 100 µM
GI50 [2]: > 100 µM
GI50 [3]: > 100 µM
GI50 [4]: > 100 µM
GI50 [5]: > 100 µM

Compound: O=C(Cl)/C=C/c1ccccc1OC(=O)c1ccccc1
GI50 [1]: > 100 µM
GI50 [2]: > 100 µM
GI50 [3]: > 100 µM
GI50 [4]: > 100 µM
GI50 [5]: > 100 µM

Compound: O=C(/C=C/c1ccccc1O)NO
GI50 [1]: 49.8 µM
GI50 [2]: 27.8 µM
GI50 [3]: 55.2 µM
GI50 [4]: 16.8 µM
GI50 [5]: 50.4 µM

Compound: C[C@H]1O[C@@H](n2cc(F)c(=O)[nH]c2=O)[C@H](O)[C@@H]1O [DOXIFLURIDINE]
Activity [10]: 15 mm3
Activity [21]: 3.8 mm3
Activity [28]: 41.4 mm3
Activity [29]: 77.9 mm3
Activity [30]: 120.7 mm3

Continued, in another order:

GI50 [2]: > 100 µM
GI50 [3]: > 100 µM
GI50 [4]: > 100 µM
GI50 [5]: > 100 µM
Compound: CN1CCN(C(=O)/C=C/c2ccccc2OC(=O)c2ccccc2)CC1
GI50 [1]: > 100 µM

GI50 [2]: 18.2 µM
GI50 [3]: 8.8 µM
GI50 [4]: 13.6 µM
GI50 [5]: 12.9 µM
Compound: O=C(/C=C/c1ccccc1OC(=O)c1ccccc1)NOC(=O)c1ccccc1
GI50 [1]: 3.2 µM

GI50 [2]: 45.2 µM
GI50 [3]: > 100 µM
GI50 [4]: 40.4 µM
GI50 [5]: > 100 µM
Compound: CN1CCN(C(=O)ONC(=O)/C=C/c2ccccc2OC(=O)c2ccccc2)CC1
GI50 [1]: 89.3 µM

GI50 [2]: 26.3 µM
GI50 [3]: 30.2 µM
GI50 [4]: 21.3 µM
GI50 [5]: 16.8 µM
Compound: CC(=O)ONC(=O)/C=C/c1ccccc1OC(=O)c1ccccc1
GI50 [1]: 18.6 µM

GI50 [2]: 12.9 µM
GI50 [3]: 25.2 µM
GI50 [4]: 12.5 µM
GI50 [5]: 12.7 µM
Activity [30]: 89 mm3
Compound: O=C(/C=C/c1ccccc1OC(=O)c1ccccc1)NOC(=O)N1CCOCC1
GI50 [1]: 5.8 µM
Activity [6]: 26.41%
Activity [7]: 20.39%
Activity [8]: 38.22%
Activity [9]: 26.12%
Activity [10]: 4.3 mm3
Activity [11]: Active
Activity [12]: Active
Activity [13]: 3.5%
Activity [14]: 42.72%
Activity [15]: 22.05%
Activity [16]: 12.7%
Activity [17]: 32.36%
Activity [18]: 48.88%
Activity [19]: 41.4%
Activity [20]: 36.83%
Activity [21]: 1.4 mm3
Activity [22]: Active
Activity [23]: 26.52%
Activity [24]: 40.14%
Activity [25]: 39.14%
Activity [26]: 22.33%
Activity [27]: 46.46%
Activity [28]: 17.3 mm3
Activity [29]: 45 mm3
Activity [31]: 31.06%
Activity [32]: 35.23%
Activity [33]: 3.03%
Activity [34]: 26.88%
Activity [35]: 42.06%
Activity [36]: 27.79%
Activity [37]: 33.34%

GI50 [2]: 17.5 µM
GI50 [3]: 44.9 µM
GI50 [4]: 11.2 µM
GI50 [5]: 35.3 µM
Compound: O=C(/C=C/c1ccccc1OC(=O)c1ccccc1)NO
GI50 [1]: 20.2 µM
